Source: ChEMBL document CHEMBL1926544, “Tyrosine-based 1-(S)-[3-hydroxy-2-(phosphonomethoxy)propyl]cytosine and -adenine ((S)-HPMPC and (S)-HPMPA) prodrugs: synthesis, stability, antiviral activity, and in vivo transport studies” (J Med Chem, 2011)

Columns and labels:
[1] = Half life in phosphate buffer at pH 6.5 at 37 degC by LC/MS analysis; assay type: physicochemical
[2] = Half life in Sprague-Dawley rat intestinal homogenate at pH 6.5 by LC/MS analysis; assay type: ADME, tissue-based, Intestine
Method in brief: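 Compound stock (1 mg/ml, 400 µL) mixed with 260 µL buffer and 140 µL homogenate, 37 °C. Samples taken over time, quenched with methanol, centrifuged, supernatant analysed by LC-MS (C18, acetonitrile gradient in ammonium acetate pH 5.5). Run separately for each phosphorus diastereomer.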

[3] = Half life in phosphate buffer at pH 7.4 at 37 degC assessed as half life by LC/MS analysis; assay type: physicochemical
Human betaherpesvirus 5 = assay: Antiviral activity against HCMV Towne infected in HFF cells incubated for 10 days by plaque reduction assay; assay type: functional, organism-based
Method in brief: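 Towne strain (plaque-purified P0) on HFF cells, about 100 plaques per well. Drug overlay (100 µM down to 0.03 µM), about 10 days incubation, crystal violet staining, microscopic plaques counted. IC50 from regression of % plaque reduction versus no-drug wells. Duplicate; ganciclovir as positive control.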

Vaccinia virus = assay: Antiviral activity against Vaccinia virus Copenhagen infected in HFF cells incubated for 3 days by plaque reduction assay; assay type: functional, organism-based, Orthopoxvirus vaccinia
KB = assay: Cytotoxicity against human KB cells after 48 hrs by crystal violet staining based spectrophotometric analysis; assay type: cell-based
Method in brief: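 KB cells at 5000 per well, left overnight at 37 °C. Compound added at eight concentrations in triplicate, 48 h at 37 °C in CO2 (two population doublings). Cells ethanol-fixed and crystal violet stained; dye eluted with acidified ethanol, read at 570 nm. IC50 by regression of % inhibition against log concentration.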

[4] = Antiviral activity against Cowpox virus Brighton infected in HFF cells incubated for 3 days by plaque reduction assay; assay type: functional, cell-based, Cowpox virus (Brighton Red)
Human alphaherpesvirus 1 = assay: Antiviral activity against HSV1 KOS infected in HFF cells incubated for 3 days by plaque reduction assay; assay type: functional, organism-based
Method in brief: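 HFF monolayer plaque reduction, about 100 plaques per well. Drug overlay (100 µM down to 0.03 µM), about 3 days incubation, crystal violet staining, macroscopic plaques counted. IC50 from regression of % plaque reduction relative to no-drug wells. Duplicate; acyclovir run as positive control.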

HFF = assay: Cytotoxicity against HFF cells after 48 hrs by visual cytotoxicity observation assay; assay type: cell-based, Homo sapiens
Plasma [5] = assay: Drug level in CFW Swiss-Webster mouse plasma assessed as (S)-cHPMPA levels dosed at 10 mg equivalent of (S)-9-[3-hydroxy-2-(phosphonomethoxy)propyl]adenine/kg, po by LC-MS analysis; assay type: ADME, organism-based; settings: in vivo
Method in brief: (§1)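 CFW Swiss-Webster mice, 4 weeks old, 25 g, fasted 18 h with water. Prodrug given by gavage in water at 10 mg eq (of HPMPA)/kg. Plasma by cardiac puncture at 1, 2, 3, 4 and 8 h, 5 mice per time point, one sample per mouse. Solid-phase extraction, then LC-MS (ESI positive) against internal-standard calibration curves.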

Plasma [6] = assay: Drug level in CFW Swiss-Webster mouse plasma dosed at 10 mg equivalent of (S)-9-[3-hydroxy-2-(phosphonomethoxy)propyl]adenine/kg, po by LC-MS analysis; assay type: ADME, organism-based; settings: in vivo; method in brief: as §1
[7] = Human betaherpesvirus 5, Towne, HFF, 240 h
[8] = Orthopoxvirus vaccinia, Copenhagen, HFF, 72 h
[9] = Human alphaherpesvirus 1, KOS, HFF, 72 h

| Compound | half-life [1] [h] | half-life [2] [h] | half-life [3] [h] | IC50 (Human betaherpesvirus 5; [7]) [µM] | IC50 (KB) [µM] | IC50 ([4]; Cowpox virus, HFF, 72 h) [µM] | IC50 (Human alphaherpesvirus 1; [9]) [µM] | IC50 (HFF; Homo sapiens, HFF, 48 h) [µM] | also measured |
| --- | --- | --- | --- | --- | --- | --- | --- | --- | --- |
| CC(C)CNC(=O)[C@@H](N)Cc1ccc(O[P@@]2(=O)CO[C@@H](Cn3cnc4c(N)ncnc43)CO2)cc1 | 12.8 | 12.8 | 3.85 |  |  |  |  |  |  |
| COC(=O)[C@@H](N)Cc1ccc(OP2(=O)CO[C@@H](Cn3ccc(N)nc3=O)CO2)cc1 (mixture of isomers) |  |  |  | 0.23 | > 100 | 50 | 25 | > 100 | IC50 (Vaccinia virus; [8]): 4 µM |
| CC(C)(C)NC(=O)[C@H](N)Cc1ccc(O[P@]2(=O)CO[C@@H](Cn3ccc(N)nc3=O)CO2)cc1 | 3.5 | 3.85 | 1 |  |  |  |  |  |  |
| Nc1ccn(C[C@@H](CO)OCP(=O)(O)O)c(=O)n1 [CIDOFOVIR] |  |  |  | 0.28 | > 100 | 30 |  | 100 |  |
| CC(C)OC(=O)[C@@H](N)Cc1ccc(OP2(=O)CO[C@@H](Cn3ccc(N)nc3=O)CO2)cc1 (mixture of isomers; form 1) |  |  |  | 0.12 | > 100 |  |  | > 100 | IC50 (Vaccinia virus; hff): 30 µM; IC50 ([4]; hff): 40 µM; IC50 (Human alphaherpesvirus 1; hff): 20 µM |
| COC(=O)[C@@H](N)Cc1ccc(O[P@]2(=O)CO[C@@H](Cn3ccc(N)nc3=O)CO2)cc1 | 0.933 | < 0.5 | 0.317 |  |  |  |  |  |  |
| CC(C)(C)NC(=O)[C@H](N)Cc1ccc(OP2(=O)CO[C@@H](Cn3ccc(N)nc3=O)CO2)cc1 (mixture of isomers) |  |  |  | < 0.1 | > 100 | 20 | 1.5 | > 100 | IC50 (Vaccinia virus; [8]): 10 µM |
| Nc1ccn(C[C@H]2COP(=O)(O)CO2)c(=O)n1 [CYCLIC CIDOFOVIR] |  |  |  |  | > 100 | 30 | 50 | > 100 |  |
| Nc1nc2c(ncn2COCCO)c(=O)[nH]1 [ACYCLOVIR] |  |  |  |  |  |  | 0.6 |  |  |
| CC(C)OC(=O)[C@@H](N)Cc1ccc(OP2(=O)CO[C@@H](Cn3ccc(N)nc3=O)CO2)cc1 (mixture of isomers; form 2) |  |  |  |  |  |  |  |  | IC50 (Human betaherpesvirus 5; hff): 0.22 µM; IC50 (Vaccinia virus; hff): 8 µM; IC50 ([4]; hff): 10 µM; IC50 (Human alphaherpesvirus 1; hff): 3 µM |
| C/C(=N\NC(N)=S)c1ccccn1 |  |  |  |  | 3 |  |  |  |  |
| CC(C)CNC(=O)[C@@H](N)Cc1ccc(OP2(=O)CO[C@@H](Cn3cnc4c(N)ncnc43)CO2)cc1 (mixture of isomers; form 3) |  |  |  |  |  |  |  |  | IC50 (Human betaherpesvirus 5; hff): 0.55 µM; IC50 (Vaccinia virus; hff): 1 µM; IC50 ([4]; hff): 2.5 µM |
| COC(=O)[C@H](Cc1ccc(OP2(=O)CO[C@@H](Cn3cnc4c(N)ncnc43)CO2)cc1)NC(=O)[C@@H](N)C(C)C (mixture of isomers) |  |  |  | 0.3 | > 100 | 8 | 35 | > 100 | IC50 (Vaccinia virus; [8]): 4 µM |
| CC(C)CNC(=O)[C@@H](N)Cc1ccc(OP(=O)(O)CO[C@H](CO)Cn2cnc3c(N)ncnc32)cc1 |  |  |  | 0.29 | > 100 | 3 | 45 | 100 | IC50 (Vaccinia virus; [8]): 0.5 µM |
| CC(C)OC(=O)[C@@H](N)Cc1ccc(O[P@@]2(=O)CO[C@@H](Cn3ccc(N)nc3=O)CO2)cc1 | 12.8 | < 0.5 | 3.98 |  |  |  |  |  |  |
| Nc1ncnc2c1ncn2C[C@@H](CO)OCP(=O)(O)O |  |  |  | 0.41 | > 100 | 4 | 35 | 100 | IC50 (Vaccinia virus; [8]): 2 µM |
| CC(C)CNC(=O)[C@@H](N)Cc1ccc(O[P@]2(=O)CO[C@@H](Cn3cnc4c(N)ncnc43)CO2)cc1 | 2.03 | 1.9 | 0.433 |  |  |  |  |  |  |

| Compound | half-life [1] [h] | half-life [2] [h] | half-life [3] [h] | IC50 (Human betaherpesvirus 5; [7]) [µM] | IC50 (KB) [µM] | IC50 ([4]; Cowpox virus, HFF, 72 h) [µM] | IC50 (Human alphaherpesvirus 1; [9]) [µM] | IC50 (HFF; Homo sapiens, HFF, 48 h) [µM] | also measured |
| --- | --- | --- | --- | --- | --- | --- | --- | --- | --- |
| CC(C)CNC(=O)[C@@H](N)Cc1ccc(OP2(=O)CO[C@@H](Cn3cnc4c(N)ncnc43)CO2)cc1 (mixture of isomers; form 1) |  |  |  |  | > 100 |  | 50 | > 100 | IC50 (Human betaherpesvirus 5; hff): 0.3 µM; IC50 (Vaccinia virus; hff): 4.5 µM; IC50 ([4]; hff): 7 µM |
| CC(C)(C)NC(=O)[C@H](N)Cc1ccc(O[P@@]2(=O)CO[C@@H](Cn3ccc(N)nc3=O)CO2)cc1 | 28.9 | 28.9 | 10.5 |  |  |  |  |  |  |
| COC(=O)[C@@H](N)Cc1ccc(O[P@@]2(=O)CO[C@@H](Cn3ccc(N)nc3=O)CO2)cc1 | 4.27 | < 0.5 | 2.02 |  |  |  |  |  |  |
| CC(C)OC(=O)[C@@H](N)Cc1ccc(O[P@]2(=O)CO[C@@H](Cn3ccc(N)nc3=O)CO2)cc1 | 2.02 | < 0.5 | 0.367 |  |  |  |  |  |  |
| COC(=O)[C@H](Cc1ccc(O[P@]2(=O)CO[C@@H](Cn3cnc4c(N)ncnc43)CO2)cc1)NC(=O)[C@@H](N)C(C)C | 1.58 | < 0.5 | 0.25 |  |  |  |  |  |  |
| Nc1nc2c(ncn2COC(CO)CO)c(=O)[nH]1 [GANCICLOVIR] |  |  |  | 0.14 |  |  |  | > 100 |  |
| COC(=O)[C@H](Cc1ccc(OP2(=O)CO[C@@H](Cn3ccc(N)nc3=O)CO2)cc1)NC(=O)[C@@H](N)C(C)C (mixture of isomers) |  |  |  | < 0.1 | > 100 | 30 | 15 |  | IC50 (Vaccinia virus; [8]): 20 µM |
| COC(=O)[C@H](N)Cc1ccc(O[P@@]2(=O)CO[C@@H](Cn3ccc(N)nc3=O)CO2)cc1 | 6.42 | 3.5 | 2.1 |  |  |  |  |  |  |
| COC(=O)[C@H](Cc1ccc(O[P@@]2(=O)CO[C@@H](Cn3cnc4c(N)ncnc43)CO2)cc1)NC(=O)[C@@H](N)C(C)C | 5.77 | < 0.5 | 1.1 |  |  |  |  |  |  |
| COC(=O)[C@@H](N)Cc1ccc(O[P@@]2(=O)CO[C@@H](Cn3cnc4c(N)ncnc43)CO2)cc1 | 5.5 | < 0.5 |  |  |  |  |  |  |  |
| COC(=O)[C@@H](N)Cc1ccc(O[P@]2(=O)CO[C@@H](Cn3cnc4c(N)ncnc43)CO2)cc1 | 0.917 | < 0.5 |  |  |  |  |  |  |  |
| COC(=O)[C@H](N)Cc1ccc(OP2(=O)CO[C@@H](Cn3ccc(N)nc3=O)CO2)cc1 (mixture of isomers) |  |  |  | 0.2 | > 100 | 35 | 35 | > 100 | IC50 (Vaccinia virus; [8]): 25 µM |
| CC(C)CNC(=O)[C@@H](N)Cc1ccc(OP2(=O)CO[C@@H](Cn3cnc4c(N)ncnc43)CO2)cc1.Cl (mixture of isomers; form 2) |  |  |  |  |  |  |  |  | IC50 (Human betaherpesvirus 5; hff): 1.3 µM; Drug uptake (Plasma [5]): 80%; IC50 (Vaccinia virus; hff): 1.5 µM; Drug uptake (Plasma [6]): 20%; IC50 ([4]; hff): 2 µM; IC50 (Human alphaherpesvirus 1; hff): 35 µM; IC50 (HFF; hff): 100 µM |
| COC(=O)[C@@H](N)Cc1ccc(OP2(=O)CO[C@@H](Cn3cnc4c(N)ncnc43)CO2)cc1 (mixture of isomers; form 1) |  |  |  | 0.45 | > 100 | 7 | 25 | > 100 | IC50 (Vaccinia virus; [8]): 3 µM |
| COC(=O)[C@H](N)Cc1ccc(O[P@]2(=O)CO[C@@H](Cn3ccc(N)nc3=O)CO2)cc1 | 1.52 | 1.2 | 0.35 |  |  |  |  |  |  |
| COC(=O)[C@@H](N)Cc1ccc(OP2(=O)CO[C@@H](Cn3cnc4c(N)ncnc43)CO2)cc1 (mixture of isomers; form 2) |  |  |  |  |  |  |  |  | IC50 ([4]; hff): 3.5 µM; IC50 (Human alphaherpesvirus 1; hff): 35 µM |
| Nc1ncnc2c1ncn2C[C@H]1COP(=O)(O)CO1 |  |  |  | 1.3 | > 100 | 0.6 | 30 | 100 | IC50 (Vaccinia virus; [8]): 1 µM |
